ChEMBL document CHEMBL1135644, “Effect of spermine conjugation on the cytotoxicity and cellular transport of acridine” (J Med Chem, 2002)

Experiments:
CHO [1] = test: Cellular uptake of conjugates in CHO cells at a concentration of 0.5 uM (+/-15% SEM); assay type: functional, cell-based; details: Cricetulus griseus
Summary of the method: (§1)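 Conjugates added 24 h after seeding (1 × 10^5 cells/mL, RPMI 1640 with 10% FCS and 2 mM aminoguanidine; proline added for CHO-MG) and left for 24 h. Cells were washed in 0.14 M NaCl, sonicated in 0.2 N HClO4/2 M NaCl and held 16 h at 4 °C. Conjugate in the supernatant was measured by fluorimetry against standards and expressed per mg protein (Folin). Mean of three determinations (±15%).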

CHO-MG [2] = test: In vitro 50% cell growth inhibition by the compound in CHO-MG cells; assay type: functional, cell-based; details: Cricetulus griseus
Summary of the method: (§2)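 CHO or CHO-MG cells were trypsinized and plated singly at 2 × 10^3 cells/mL in RPMI 1640/10% FCS with 2 mM aminoguanidine (proline for CHO-MG). Conjugates were added after overnight incubation, with 48 h exposure. Growth was read by MTT formazan absorbance at 540 nm relative to untreated controls. The value is the concentration giving 25% or 50% growth inhibition.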

CHO-MG [3] = test: Cellular uptake of conjugates in CHO-MG cells at a concentration of 0.5 uM (+/-15% SEM); assay type: functional, cell-based; details: Cricetulus griseus; summary of the method: as §1
L1210 [4] = test: In vitro 50% cell growth inhibition by the compound in L1210 cells; assay type: functional, cell-based; details: Mus musculus
Summary of the method: (§3)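 L1210 cells were seeded at 5 × 10^4 cells/mL with conjugate added at seeding, in medium with 2 mM aminoguanidine, for 48 h exposure. Growth was measured by MTT absorbance at 540 nm relative to untreated controls.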

L1210 [5] = test: In vitro 50% cell growth inhibition by the compound in L1210 cells with 5 mM DFMO addition; assay type: functional, cell-based; details: Mus musculus
Summary of the method: (§4)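 L1210 cells were seeded at 5 × 10^4 cells/mL, and conjugate plus 5 mM DFMO were added at seeding with 2 mM aminoguanidine present. After 48 h, growth was read by MTT at 540 nm relative to DFMO-only controls.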

L1210 [6] = test: In vitro 25% cell growth inhibition by the compound in L1210 cells; assay type: functional; details: Mus musculus; summary of the method: as §3
L1210 [7] = test: In vitro 25% cell growth inhibition by the compound in L1210 cells with 5 mM DFMO addition; assay type: functional; details: Mus musculus; summary of the method: as §4
L1210 [8] = test: Inhibition of [14C]SPD uptake by the compound in 5 min initial rate transport assay in L1210 cells; assay type: functional, cell-based, Mus musculus
L1210 [9] = test: Cellular uptake of conjugates in L1210 cells (control) at a concentration of 0.5 uM (+/-15% SEM); assay type: functional, cell-based; details: Mus musculus
Summary of the method: (§5)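 L1210 cells were seeded at 2 × 10^5 cells/mL with conjugate added at seeding, in medium containing 2 mM aminoguanidine, and cultured 24 h. Washed cells were extracted in 0.2 N HClO4/2 M NaCl for 16 h at 4 °C. Intracellular conjugate was quantified by fluorimetry and expressed as nmol/mg protein. Mean of three determinations (±15%).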

L1210 [10] = test: Cellular uptake of conjugates in L1210 cells (control) at a concentration of 1 uM (+/-15% SEM); assay type: functional, cell-based; details: Mus musculus; summary of the method: as §5
L1210 [11] = test: Cellular uptake of conjugates in L1210 cells (control) at a concentration of 2 uM (+/-15% SEM); assay type: functional, cell-based; details: Mus musculus; summary of the method: as §5
L1210 [12] = test: Cellular uptake of conjugates in L1210 cells in presence of 500 uM SPD at a concentration of 0.5 uM (+/-15% SEM); assay type: functional, cell-based; details: Mus musculus
Summary of the method: (§6)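 Same as the L1210 uptake assay: seeded at 2 × 10^5 cells/mL, conjugate plus 500 μM spermidine added together at seeding, 24 h exposure. Extraction in HClO4/NaCl, fluorimetric quantitation, normalized to protein. Mean of three determinations (±15%).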

L1210 [13] = test: Cellular uptake of conjugates in L1210 cells in presence of 500 uM SPD at a concentration of 1 uM (+/-15% SEM); assay type: functional, cell-based; details: Mus musculus; summary of the method: as §6
Nucleic Acid = test: Drug concentration required to produce 50% inhibition of fluorescence bound ethidium to CT-DNA (1.26:1) (+/-SEM 5%); assay type: functional; details: Bos taurus
Summary of the method: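 Ethidium displacement: 1 μM CT-DNA with 1.26 μM ethidium bromide; conjugate stock added serially. Fluorescence was read at excitation 546 nm and emission 595 nm. The value is the conjugate concentration cutting DNA-bound ethidium fluorescence by 50%. Mean of three determinations (±5%).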

[14] = Ratio of cellular uptake in CHO cells to that of CHO-MG cells.; assay type: functional
CHO [15] = test: In vitro 50% cell growth inhibition by the compound in CHO cells; assay type: functional, cell-based; details: Cricetulus griseus; summary of the method: as §2
CHO [16] = test: Cellular uptake of conjugates in CHO cells at a concentration of 10 uM (+/-15% SEM); assay type: functional, cell-based; details: Cricetulus griseus; summary of the method: as §1
CHO [17] = test: Cellular uptake of conjugates in CHO cells at a concentration of 2.5 uM (+/-15% SEM); assay type: functional, cell-based; details: Cricetulus griseus; summary of the method: as §1
CHO-MG [18] = test: In vitro 50% cell growth inhibition by the compound in CHO-MG cells (control); assay type: functional, cell-based; details: Cricetulus griseus; summary of the method: as §2
CHO-MG [19] = test: Cellular uptake of conjugates in CHO-MG cells at a concentration of 10 uM (+/-15% SEM); assay type: functional, cell-based; details: Cricetulus griseus; summary of the method: as §1
CHO-MG [20] = test: Cellular uptake of conjugates in CHO-MG cells at a concentration of 2.5 uM (+/-15% SEM); assay type: functional, cell-based; details: Cricetulus griseus; summary of the method: as §1
CHO [21] = test: In vitro 50% cell growth inhibition by the compound in CHO cells (control); assay type: functional, cell-based; details: Cricetulus griseus; summary of the method: as §2
L1210 [22] = test: In vitro 50% cell growth inhibition by the compound in L1210 cells (control) with 5 mM DFMO addition; assay type: functional, cell-based; details: Mus musculus; summary of the method: as §4
L1210 [23] = test: Cellular uptake of conjugates in L1210 cells (control) at a concentration of 10 uM (+/-15% SEM); assay type: functional, cell-based; details: Mus musculus; summary of the method: as §5
L1210 [24] = test: Cellular uptake of conjugates in L1210 cells (control) at a concentration of 5 uM (+/-15% SEM); assay type: functional, cell-based; details: Mus musculus; summary of the method: as §5
L1210 [25] = test: Cellular uptake of conjugates in L1210 cells in presence of 500 uM SPD at a concentration of 10 uM (+/-15% SEM); assay type: functional, cell-based; details: Mus musculus; summary of the method: as §6
L1210 [26] = test: Cellular uptake of conjugates in L1210 cells in presence of 500 uM SPD at a concentration of 5 uM (+/-15% SEM); assay type: functional, cell-based; details: Mus musculus; summary of the method: as §6
L1210 [27] = test: Cellular uptake of conjugates in L1210 cells pretreated with 5 mM DFMO at a concentration of 10 uM (+/-15% SEM); assay type: functional, cell-based; details: Mus musculus
Summary of the method: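 L1210 cells were seeded at 10^5 cells/mL in medium with 5 mM DFMO, and conjugates were added 24 h later. Cells were harvested after a further 24 h, extracted in 0.2 N HClO4/2 M NaCl and assayed by fluorimetry, expressed per mg protein. Mean of three determinations (±15%).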

[28] = Ratio of cellular uptake in CHO cells to that of CHO-MG cells at 10 uM; assay type: functional
[29] = Ratio of cellular uptake in CHO cells to that of CHO-MG cells at 2.5 uM; assay type: functional
CHO [30] = test: Cellular uptake of conjugates in CHO cells at a concentration of 1.25 uM (+/-15% SEM); assay type: functional, cell-based; details: Cricetulus griseus; summary of the method: as §1
CHO-MG [31] = test: Cellular uptake of conjugates in CHO-MG cells at a concentration of 1.25 uM (+/-15% SEM); assay type: functional, cell-based; summary of the method: as §1
[32] = Ratio of cellular uptake in CHO cells to that of CHO-MG cells at 1.25 uM; assay type: functional

Cl.NCCCNCCCCNCCCNCCCCN=c1c2ccccc2[nH]c2ccccc12
Uptake (nM (mg of protein)-1) (CHO [1]): 0.081 | IC50 (CHO-MG [2]): 7200 nM | Uptake (nM (mg of protein)-1) (CHO-MG [3]): 0.026 | IC50 (L1210 [4]): 2300 nM | IC50 (L1210 [5]): 600 nM | IC25 (L1210 [6]): 1100 nM | IC25 (L1210 [7]): 160 nM | Ki (L1210 [8]): 83 nM | Uptake (nM (mg of protein)-1) (L1210 [9]): 0.193 | Uptake (nM (mg of protein)-1) (L1210 [10]): 0.362 | Uptake (nM (mg of protein)-1) (L1210 [11]): 0.491 | Uptake (nM (mg of protein)-1) (L1210 [12]): 0.094 | Uptake (nM (mg of protein)-1) (L1210 [13]): 0.28 | Concentration for 50% ethidium displacement from DNA (C50) (Nucleic Acid): 110 nM | Ratio [14]: 3.1 | IC50 (CHO [15]): 2300 nM

c1ccc2nc3ccccc3cc2c1
Concentration for 50% ethidium displacement from DNA (C50) (Nucleic Acid): 142000 nM

Cl.NCCCNCCCCNCCCNCCCNC(=O)c1c2ccccc2nc2ccccc12
Uptake (nM (mg of protein)-1) (CHO [16]): 0.1 | Uptake (nM (mg of protein)-1) (CHO [17]): 0.014 | IC50 (CHO-MG [18]): 35000 nM | Uptake (nM (mg of protein)-1) (CHO-MG [19]): 0.108 | Uptake (nM (mg of protein)-1) (CHO-MG [20]): 0.017 | IC50 (CHO [21]): 30000 nM | IC50 (L1210 [4]): 43000 nM | IC50 (L1210 [22]): 2200 nM | IC25 (L1210 [6]): 22000 nM | IC25 (L1210 [7]): 90 nM | Ki (L1210 [8]): 97 nM | Uptake (nM (mg of protein)-1) (L1210 [23]): 0.239 | Uptake (nM (mg of protein)-1) (L1210 [24]): 0.086 | Uptake (nM (mg of protein)-1) (L1210 [25]): 0.221 | Uptake (nM (mg of protein)-1) (L1210 [26]): 0.073 | Uptake (nM (mg of protein)-1) (L1210 [27]): 0.587 | Concentration for 50% ethidium displacement from DNA (C50) (Nucleic Acid): 120 nM | Ratio [28]: 0.93 | Ratio [29]: 0.83

Cl.NCCCNCCCCNCCCNCCCCNC(=O)c1c2ccccc2nc2ccccc12
Uptake (nM (mg of protein)-1) (CHO [30]): 0.018 | Uptake (nM (mg of protein)-1) (CHO [16]): 0.183 | IC50 (CHO-MG [2]): 21000 nM | Uptake (nM (mg of protein)-1) (CHO-MG [19]): 0.172 | IC50 (L1210 [4]): 18000 nM | IC50 (L1210 [5]): 2200 nM | IC25 (L1210 [6]): 10000 nM | IC25 (L1210 [7]): 160 nM | Ki (L1210 [8]): 83 nM | Uptake (nM (mg of protein)-1) (L1210 [23]): 0.561 | Uptake (nM (mg of protein)-1) (L1210 [27]): 0.85 | Concentration for 50% ethidium displacement from DNA (C50) (Nucleic Acid): 120 nM | Uptake (nM (mg of protein)-1) (CHO-MG [31]): 0.013 | Ratio [32]: 1.4 | Ratio [28]: 1.1 | IC50 (CHO [15]): 17000 nM
